Screens: PubChem, Johns Hopkins Ion Channel Center
The list is not random: actives were taken first. Their share in the collection is about 4.1%.
MrgX1 allo act = allosterically activates human MrgX1 receptor signaling. 310,000 tested, 0.63% active. MrgX1-HEK293, Fluo-4 calcium flux, FDSS; stronger effect = higher value. Q96LB2. B-score at 10 µM;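 active = plate-corrected calcium response at least 3 library SD above typical, normal starting fluorescence, not activating the receptor alone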;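 note: compound read alongside a low EC10 to EC30 dose of BAM8-22 agonist; peak minus trough fluorescence over baseline measured at the second addition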
MrgX1 agonist = human MrgX1 receptor agonism, primary screen | B-score at 10 µM | MrgX1-HEK293 cells, Fluo-4 calcium fluorescence, agonist mode; stronger effect = higher value | 310,000 tested, 0.44% active;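 active = calcium response B-score plate-corrected fluorescence ratio at least 3 library SD, with starting fluorescence B-score inside 5 SD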
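Material: MrgX1-expressing HEK293 cells / Dosing: compound as first of three additions / Incubation: overnight seeding, then 1 h dark dye loading / Signal: Fluo-4 NW calcium fluorescence / Evaluation: B-scored fluorescence response ratio / Benchmarks: positive and negative control wells on each plate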
RGS4 block = human RGS4 inhibition | HEK293 M3R/RGS4 inducible, Fluo-4 calcium flux; stronger effect = higher value; triggered by carbachol at its EC20 | 310,000 tested, 0.45% active | P49798 | B-score at 10 µM | AID 463165;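 active = B-score, a plate-corrected calcium signal, over three deviations above library mean, with baseline fluorescence within five deviations of library mean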;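 note: RGS4 expression induced by doxycycline in cells with stable M3 receptor; B-score is computed from the integrated fluorescence ratio over baseline after carbachol; higher B-score means a larger calcium signal and so more RGS4 inhibition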
Target sequence (P49798 whole entry, looked up): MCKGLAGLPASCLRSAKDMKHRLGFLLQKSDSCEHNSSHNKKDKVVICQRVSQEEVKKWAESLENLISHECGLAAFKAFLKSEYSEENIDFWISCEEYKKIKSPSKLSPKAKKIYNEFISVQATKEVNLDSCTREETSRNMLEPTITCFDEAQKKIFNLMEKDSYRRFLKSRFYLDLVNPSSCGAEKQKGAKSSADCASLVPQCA
MrgX1 antag = antagonists of human MrgX1 receptor. MRGX1-HEK293 calcium flux, Fluo-4, BAM8-22 antagonism; stronger effect = lower value. B-score at 10 µM. 310,000 tested, 1.3% active;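 active = calcium-response B-score plate-corrected more than 3 library SD below zero, starting fluorescence within 5 deviations, no agonist response on first addition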;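 note: peak minus trough fluorescence over baseline after final BAM8-22 challenge near maximal dose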
Kir21 inh = Kir2.1 (mouse) channel inhibition; P35561; HEK293-Kir2.1, FluxOR thallium flux fluorescence; stronger effect = lower value; B-score at 10 µM; 310,000 tested, 0.85% active; AID 1672;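 active = fluorescence ratio B-score at or below minus 3 SD of library scores, with starting-brightness B-score within 2 SD, cut at about -4.2 in these data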;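 note: channel flux triggered by added potassium and thallium sulfate stimulus; B-score of peak minus minimum fluorescence over baseline after thallium stimulus; more negative B-score means stronger Kir2.1 block with less thallium influx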
Target sequence (P35561 whole entry, looked up): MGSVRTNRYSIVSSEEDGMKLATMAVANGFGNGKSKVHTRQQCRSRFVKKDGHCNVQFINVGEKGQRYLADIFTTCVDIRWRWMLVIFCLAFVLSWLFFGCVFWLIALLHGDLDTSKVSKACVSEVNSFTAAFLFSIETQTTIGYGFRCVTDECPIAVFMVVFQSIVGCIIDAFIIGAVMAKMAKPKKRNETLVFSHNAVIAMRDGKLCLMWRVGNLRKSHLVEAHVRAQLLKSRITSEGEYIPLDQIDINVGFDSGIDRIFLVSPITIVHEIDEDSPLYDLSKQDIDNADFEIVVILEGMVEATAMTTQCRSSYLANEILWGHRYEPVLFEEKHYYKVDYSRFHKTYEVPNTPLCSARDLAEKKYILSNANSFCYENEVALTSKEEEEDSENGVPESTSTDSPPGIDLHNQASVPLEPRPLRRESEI
RGS4 pot = potentiators or activators of RGS4; HEK293 M3R/inducible RGS4, carbachol calcium flux Fluo4; stronger effect = lower value; 310,000 tested, 0.92% active; B-score at 10 µM;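 active = B-score of the integrated calcium signal more than 4 SD below the library mean, with starting fluorescence not abnormally high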;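 note: negative B-score means reduced calcium response which marks RGS4 activation or potentiation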
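test system = HEK293 cells with stable M3R and inducible RGS4 | schedule = recording 10 s baseline at 1 Hz, 100 s post-agonist | technique = Fluo4-AM (2 µM) calcium-flux fluorescence, kinetic read | measure = Agonist-evoked peak-minus-minimum fluorescence over baseline, integrated ratio, B score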
An asterisk follows results filed as active; i = inactive; / = not tested or not shown.

SMILES	MrgX1 allo act	MrgX1 agonist	RGS4 block	MrgX1 antag	Kir21 inh	RGS4 pot
O=C(NNC(=S)NC(=O)c1ccccc1Cl)c1cccc([N+](=O)[O-])c1	i	103*	i	i	0.59	i
Cc1ccc(S(=O)(=O)CCC(=O)Nc2ccc3c(c2)OCO3)cc1	i	i	i	i	-1.2	i
COc1cccc(CN2CCN(C(=O)c3cc(-c4ccncc4)nc4ccc(C)cc34)CC2)c1	i	i	i	i	-0.73	-7*
O=C(COC(=O)C1CCN(c2ccc(C(F)(F)F)cn2)CC1)NCCc1ccccc1	i	i	i	i	0.35	i
Cc1ccc(C(c2nnnn2Cc2cccs2)N2CCN(C(=O)c3ccco3)CC2)cc1 (centres undefined)	i	i	i	i	1	i
CC(=O)c1ccc(S(=O)(=O)Nc2ccc(C(=O)NCC(c3cccs3)N3CCOCC3)cc2)cc1 (centres undefined)	i	i	i	i	-0.2	i
CCN(CC)C(=O)CSc1nnc(-c2cc(-c3ccc(Cl)cc3)nc3ccccc23)o1	i	i	i	i	0.58	i
CCNC(=O)CSc1nc2ccccc2c(=O)n1CCCOC(C)C	i	i	i	i	0.97	i
CC(Nc1nc(-c2cccnc2)nc2ccccc12)c1ccc(F)cc1 (centres undefined)	i	i	i	i	-2.6	-7.1*
COCCCNC(=O)c1c[nH]c2ccc(S(=O)(=O)N(C)c3ccccc3C)cc2c1=O	i	i	i	i	-0.36	i
Cc1ccc(C2SCCN2C(=O)c2ccc([N+](=O)[O-])cc2)cc1 (centres undefined)	i	i	i	i	-6.5*	i
O=C(COC(=O)c1ccc2c(c1)OCCO2)Nc1cc(Cl)ccc1Cl	i	i	i	i	-2.2	i
CCOC(=O)c1ccc(/C=C2/C=C(c3ccccc3)N(c3ccc(Cl)c(C(=O)O)c3)C2=O)cc1	i	40*	i	i	-6.6	i
CC(=O)N1c2ccc(S(=O)(=O)N3CCCC3C(=O)Nc3ccc(C)cc3)cc2CC1C (centres undefined)	i	i	i	i	0.12	i
CN1CCN(CCC(=O)N2c3ccccc3Sc3ccc(C(F)(F)F)cc32)CC1	i	i	i	-8.2*	-2.2	i
Cc1ccc(S(=O)(=O)/N=C2/NC(=O)/C(=C/c3cc([N+](=O)[O-])ccc3O)S2)cc1	i	i	i	i	-1.7	-7.8*
CC[C@H](C)[C@@H](C(=O)NCCCCCCCCCCC(=O)N1CCN(C(=O)OC(C)(C)C)CC1)n1cc(CCCCN=C(NC(=O)OC(C)(C)C)NC(=O)OC(C)(C)C)nn1	i	i	/	i	/	/
COc1ccc(CCNC(=O)C2CCC(=O)N(CC3CCCCC3)C2)cc1 (centres undefined)	/	/	i	/	0.13	-7.1*
CCCN(CCC)CCNC(=O)CCC(=O)Nc1ccc2nc(N3CCOCC3)cc(C)c2c1	i	i	i	i	-1.1	i
Cc1[nH]n(-c2ccccc2)c(=O)c1C=Nc1ccc(S(N)(=O)=O)cc1	i	i	i	i	0.4	i
O=C(Nc1ccc2c(c1)OCO2)Nc1ccc2c(c1)OCO2	i	i	i	i	-1.1	i
COc1ccc(S(=O)(=O)N2CCC(c3nc4ccccc4[nH]3)CC2)cc1	i	i	i	i	-1.8	i
COc1ccc(OC)c(/C=C2\Oc3cc(OCC(=O)N4CCC(C(=O)O)CC4)ccc3C2=O)c1	i	55*	i	i	-2	i
Cc1ccccc1CN1CCCNC1=O	i	i	i	i	1.2	i
CC(C)C[C@@H](COc1ccccc1)N1CCN(CCc2ccccc2)CCC1=O	11*	i	i	i	-0.07	i
SMILES	MrgX1 allo act	MrgX1 agonist	RGS4 block	MrgX1 antag	Kir21 inh	RGS4 pot
COc1ccccc1CNC(=O)c1nn(-c2ccc(C)cc2)c(=O)c2c1c1ccccc1n2C	i	i	i	-8*	1.9	i
O=C(NCc1ccccc1)C(c1ccncc1)N(C(=O)c1csnn1)c1ccccc1F (centres undefined)	i	i	i	i	-0.02	i
CC(=O)Nc1ccc(N2CCN(c3ccc(C(F)(F)F)cn3)CC2)nc1	i	i	i	i	-0.78	i
CCOC(=O)C1=C(COC(=O)c2cccs2)NC(=O)NC1C (centres undefined)	i	i	i	i	-2.6	i
CCCCCOc1ccc(C(=O)CCN2CCOCC2)cc1	i	i	i	i	1.7	i
CCCCNC(=O)COC(=O)CCC(=O)c1ccc(F)cc1	i	i	i	-6.1*	-0.05	i
O=C(/C=C/c1cccc([N+](=O)[O-])c1)c1ccco1	i	56*	i	i	-2.6	i
Cc1c(Cc2ccccc2)sc(/N=C/c2c(O)ccc3ccccc23)c1C(N)=O	i	i	i	-7.6*	-1.4	i
O=C(c1ccc([N+](=O)[O-])cc1)N(Cc1ccc(Cl)cc1)N1C(=O)CCCC1=O	i	54*	i	i	3.1	i
CC1=NOC(=O)/C1=C\c1ccc(-c2ccc(Br)cc2)o1	/	/	i	/	0.93	i
Cc1cccc(C)c1NC(=S)NCCc1ccc(O)c(O)c1	i	i	i	i	-1.5	i
CC(C)=CC(=O)OCC(=O)Nc1cccc([N+](=O)[O-])c1	i	i	i	-8.6*	1.3	i
O=C(Nc1ccccc1O)c1ccccc1O	i	i	i	-5.8*	1.1	i
O=c1cc(N2CCCCC2)c(-c2ccccc2)nn1Cc1ccc(Cl)cc1Cl	i	i	i	i	2.5	-8.7*
O=C(Nc1cccc(NC(=O)c2ccc(-c3cccc(Br)c3)o2)c1)c1ccco1	i	i	i	i	-0.96	-8.9*
CCc1cc[n+](-c2nc3ccccc3nc2[N-]S(=O)(=O)c2ccc(Br)s2)cc1	i	i	i	-6.5*	0.03	i
CCN1/C(=C/C(C)=C/c2sc3ccccc3[n+]2CC)Sc2ccccc21	i	i	i	-6.4*	1.8	i
O=C(OCC1OC(n2cnc3c(N(C(=O)c4ccccc4)C(=O)c4ccccc4)ncnc32)C(O)C1F)c1ccccc1 (centres undefined)	i	i	i	i	0.38	i
O=C(Nc1ccc(S(=O)(=O)NCC2CCCO2)cc1)c1ccccc1 (centres undefined)	i	i	i	i	0.01	i
C[C@]12C(=O)N(c3ccc(F)cc3)C(=O)N1[C@@H]1c3ccccc3OC[C@@H]1[C@H]2c1ccccc1	i	i	i	i	-0.87	i
Cc1ccc(NC2=NCCCCC2)cc1C	i	i	i	i	-0.11	i
